The results in this text go back to ChEMBL document CHEMBL1145853, “Design, synthesis, and biological evaluation of cytotoxic 11-alkenylindenoisoquinoline topoisomerase I inhibitors and indenoisoquinoline-camptothecin hybrids” (2003).

What is called GI50 is the concentration at which growth is held to half of that of the control. High values mean less potent growth inhibition, low ones more potent growth inhibition.

The target in assay [1] is T1, DNA topoisomerase 1 (Homo sapiens) (UniProt P11387).
T1 sequence (whole entry): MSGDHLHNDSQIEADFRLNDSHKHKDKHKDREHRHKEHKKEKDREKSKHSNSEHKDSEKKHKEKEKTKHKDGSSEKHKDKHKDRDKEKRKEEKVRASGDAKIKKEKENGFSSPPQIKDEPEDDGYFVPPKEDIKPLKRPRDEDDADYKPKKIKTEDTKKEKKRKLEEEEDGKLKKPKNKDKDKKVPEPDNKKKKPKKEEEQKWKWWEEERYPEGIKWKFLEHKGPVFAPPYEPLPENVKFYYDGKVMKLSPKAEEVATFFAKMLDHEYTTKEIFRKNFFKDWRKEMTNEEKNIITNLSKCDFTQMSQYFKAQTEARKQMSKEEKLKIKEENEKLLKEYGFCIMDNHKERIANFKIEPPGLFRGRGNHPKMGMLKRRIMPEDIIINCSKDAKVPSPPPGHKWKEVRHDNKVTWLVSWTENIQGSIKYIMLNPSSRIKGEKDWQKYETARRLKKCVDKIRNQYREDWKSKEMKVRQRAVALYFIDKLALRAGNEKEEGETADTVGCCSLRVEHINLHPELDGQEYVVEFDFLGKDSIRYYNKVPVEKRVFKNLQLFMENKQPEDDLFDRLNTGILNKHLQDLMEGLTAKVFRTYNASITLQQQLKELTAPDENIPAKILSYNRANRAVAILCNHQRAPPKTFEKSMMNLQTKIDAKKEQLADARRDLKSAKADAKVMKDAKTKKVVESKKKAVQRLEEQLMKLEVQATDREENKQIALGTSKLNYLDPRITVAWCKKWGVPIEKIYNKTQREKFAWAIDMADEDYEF
In words: Activity to produce DNA topoisomerase I-mediated DNA cleavage at concentration up to 10 uM. The gist of the method:
(§1)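 Human recombinant top1, purified from baculovirus, was incubated for 30 min at 22 °C with the drug at up to 10 μM. The substrate was a 161 bp PvuII/HindIII fragment of pBluescript SK(-), 3'-end-labeled at the HindIII site by Klenow fill-in with [α-32P]dGTP, about 50 000 dpm per reaction. Reactions were stopped with SDS (0.5% final) and run on denaturing 16% polyacrylamide/7 M urea gels. Cleavage was scored semiquantitatively.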

For another assay, the system named is UACC-62. In words: Cytotoxic concentration against human melanoma UACC-62 cell line growth inhibition. It is filed as functional.
The next assay has as its system SF-539. In words: Cytotoxic concentration against human CNS SF-539 cell line growth inhibition. It is filed as functional.
The next assay concerns HOP-62. In words: Cytotoxic concentration against human lung HOP-62 cell line growth inhibition. It is filed as functional.
Another assay deals with SN12C. In words: Cytotoxic concentration against human renal SN12C cell line growth inhibition. The class given is functional.
The subject of the next assay is HCT-116. As to the kind of experiment: Cytotoxic concentration against human colon HCT116 cell line growth inhibition. It is filed as functional.
The next assay relates to MDA-MB-435. As to the kind of experiment: Cytotoxic concentration against human breast MDA-MB-435 cell line growth inhibition. It is filed as functional.
Another assay deals with DU-145. As to the kind of experiment: Cytotoxic concentration against human prostate DU-145 cell line growth inhibition. The class given is functional.
For the next assay, the system named is OVCAR-3. As to the kind of experiment: Cytotoxic concentration against human ovarian OVCAR-3 cell line growth inhibition. The class given is functional.
In assay [2] the target is T1, DNA topoisomerase 1 (Homo sapiens). As to the kind of experiment: Activity to produce DNA topoisomerase I-mediated DNA cleavage at concentration up to 10 uM; +, indicates weak activity. The gist of the method:
as §1

The test system of another assay is Cancer cell lines. As to the kind of experiment: Mean graph midpoint for growth inhibition of all human cancer cell lines. The class given is functional.
Assay [3] addresses T1, DNA topoisomerase 1 (Homo sapiens). In words: Activity to produce DNA topoisomerase I-mediated DNA cleavage at concentration up to 10 uM; +++, greater activity than the parent compound 2. The gist of the method: as §1

`COc1cc2c3c(n(C)c(=O)c2cc1OC)-c1cc2c(cc1/C3=C/CCCI)OCO2` came in with an Activity in [1] of 0. Also, the GI50 was 3.5 µM in the assay with UACC-62; 4.3 µM with SF-539; 27.6 µM in the assay with HOP-62; 8.8 µM in the assay with SN12C; 0.56 µM in the assay on HCT-116; 5.2 µM in the assay on MDA-MB-435. For the same compound, the 50% growth inhibitory concentration (GI50) with DU-145 came out at 28.7 µM; in the assay on OVCAR-3 it was 22.8 µM.
In the case of `COc1cc2cc3n(c(=O)c2cc1OC)Cc1cc2ccccc2nc1-3` [DIMETHOXYAROMATHECIN], the GI50 with UACC-62 was > 100 µM; in the assay with SF-539, > 100 µM; in the assay with HOP-62, > 100 µM; in the assay with SN12C it was > 100 µM; in the assay with HCT-116 it was 57.3 µM; with MDA-MB-435 it was > 100 µM. For the same compound, the GI50 in the assay on DU-145 and with OVCAR-3 was > 100 µM each time. The Activity entry in [2] is “indicates weak activity”.
As for `COc1cc2c3c(n(C)c(=O)c2cc1OC)-c1cc2c(cc1/C3=C\CCCCl)OCO2`, the Activity result in assay [2] was “Weak activity”. The concentration for 50% growth inhibition (GI50) with SN12C and in the assay with MDA-MB-435 was > 100 µM throughout.
Turning to `COc1cc2c3c(n(C)c(=O)c2cc1OC)-c1cc2c(cc1/C3=C/CCN)OCO2`, the MGM with Cancer cell lines was found to be 0.34 µM. Besides, the GI50 with UACC-62 is 0.2 µM; in the assay on SF-539 it was 0.42 µM; with HOP-62, 0.071 µM; with SN12C it was 0.58 µM; with HCT-116 it was 0.028 µM; with MDA-MB-435 it was 1.8 µM. The values for the GI50 in the assay with DU-145 and in the assay with OVCAR-3 were 0.37 µM and 0.56 µM, respectively. The Activity result in [3] was “greater activity than compound 2”.
Regarding `O=c1c2ccccc2cc2n1Cc1cc3ccccc3nc1-2` [ROSETTACIN], the concentration for 50% growth inhibition (GI50) in the assay with UACC-62 is 97.2 µM; in the assay with SF-539, 66.7 µM; with HOP-62, 68.2 µM; in the assay on SN12C, > 100 µM; in the assay on HCT-116 it was 32.7 µM; with MDA-MB-435, 41.8 µM. The 50% growth inhibitory concentration (GI50) with DU-145 is > 100 µM; with OVCAR-3 it was 39.8 µM.
In assay [1], `COc1cc2c3c(n(C)c(=O)c2cc1OC)-c1cc2c(cc1/C3=C\CCCBr)OCO2` showed an Activity of 0. The GI50 with UACC-62 is 11.4 µM; with SF-539, 30 µM; in the assay with HOP-62 it was 19.4 µM; in the assay on SN12C, > 100 µM; with HCT-116, 37.8 µM; in the assay on MDA-MB-435 it was > 100 µM. Also, the 50% growth inhibitory concentration (GI50) in the assay with DU-145 stood at 67.8 µM; in the assay with OVCAR-3, 58.1 µM.
For `COc1cc2c3c(n(C)c(=O)c2cc1OC)-c1cc2c(cc1/C3=C\CCCCBr)OCO2`, the 50% growth inhibitory concentration (GI50) with UACC-62, with SN12C, in the assay on MDA-MB-435 and in the assay on OVCAR-3 was > 100 µM throughout.
In the assay with Cancer cell lines, `COc1cc2c3c(n(C)c(=O)c2cc1OC)-c1cc2c(cc1/C3=C/CCCCCBr)OCO2` showed an MGM of 7.8 µM.
In the assay with Cancer cell lines, `COc1cc2c3c(n(C)c(=O)c2cc1OC)-c1cc2c(cc1C3=O)OCO2` came in with an MGM of 20 µM. For the same compound, the GI50 is 4.2 µM with UACC-62; 41 µM in the assay with SF-539; 1.3 µM with HOP-62; 68 µM in the assay on SN12C; 35 µM in the assay on HCT-116; 96 µM with MDA-MB-435. In the assay with DU-145, halving of growth (GI50) required 37 µM.
